Test results reported in ChEMBL document CHEMBL1148232, “Inhibitory activities against topoisomerase I and II by polyhydroxybenzoyl amide derivatives and their structure-activity relationship” (Bioorg Med Chem Lett, 2004).

What was measured:
DNA topoisomerase 1 [1] = target: T1, DNA topoisomerase 1 (Homo sapiens, UniProt P11387); assay: Inhibitory concentration against relaxation activity of DNA topoisomerase I by detecting the conversion of supercoiled pBR322 DNA to its relaxed form
T1 sequence (P11387 whole entry): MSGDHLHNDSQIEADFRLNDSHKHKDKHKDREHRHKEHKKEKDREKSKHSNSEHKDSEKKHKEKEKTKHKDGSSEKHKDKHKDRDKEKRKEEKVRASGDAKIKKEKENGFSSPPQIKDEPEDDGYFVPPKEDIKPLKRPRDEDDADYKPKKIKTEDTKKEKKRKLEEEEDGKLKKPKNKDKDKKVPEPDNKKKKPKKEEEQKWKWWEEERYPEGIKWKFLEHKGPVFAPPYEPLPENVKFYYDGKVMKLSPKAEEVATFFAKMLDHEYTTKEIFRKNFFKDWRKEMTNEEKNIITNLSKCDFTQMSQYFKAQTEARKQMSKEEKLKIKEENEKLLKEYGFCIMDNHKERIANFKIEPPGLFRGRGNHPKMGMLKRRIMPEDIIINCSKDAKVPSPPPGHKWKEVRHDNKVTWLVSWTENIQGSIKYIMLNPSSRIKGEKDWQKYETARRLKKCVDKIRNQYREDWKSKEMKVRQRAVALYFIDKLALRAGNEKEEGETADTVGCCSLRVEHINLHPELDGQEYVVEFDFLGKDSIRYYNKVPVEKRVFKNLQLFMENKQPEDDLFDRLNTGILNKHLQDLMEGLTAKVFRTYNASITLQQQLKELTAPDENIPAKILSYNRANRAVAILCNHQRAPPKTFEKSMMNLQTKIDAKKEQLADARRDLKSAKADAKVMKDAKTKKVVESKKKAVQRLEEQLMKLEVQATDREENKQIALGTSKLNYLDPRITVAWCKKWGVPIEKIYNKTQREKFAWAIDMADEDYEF

DNA topoisomerase II [2] = target: T2, DNA topoisomerase II (Homo sapiens, UniProt P11388+Q02880); assay: Inhibitory concentration against relaxation activity of DNA topoisomerase II by detecting the conversion of supercoiled pBR322 DNA to its relaxed form; assay type: protein assay
HeLa [3] = assay: Concentration required to inhibit S phase and G2/M phase in HeLa cells; assay type: functional, cell-based; conditions: Homo sapiens
In short: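 HeLa cells cultured with compound, then cell-cycle progression analysed by flow cytometry; read-out was the percentage of cells in the G0/G1, S and G2/M phases.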

HeLa [4] = assay: Growth inhibitory concentration of compound was determined against HeLa cells by alamar blue assay; assay type: functional; conditions: Homo sapiens
DNA topoisomerase II [5] = target: T2, DNA topoisomerase II; assay: Inhibition of relaxation activities of DNA topoisomerase II with respect to pBR322 DNA; assay type: protein assay
In short: (§1)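 Ki from Lineweaver–Burk plots: the rate of relaxation of supercoiled pBR322 DNA by the topoisomerase was measured across a range of DNA substrate concentrations, with and without inhibitor.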

DNA topoisomerase 1 [6] = target: T1, DNA topoisomerase 1; assay: Inhibition of relaxation activities of DNA topoisomerase I with respect to pBR322 DNA; in short: as §1

SMILES | IC50 (DNA topoisomerase 1 [1]) [µM] | also measured
CC(=O)Oc1cc(C(=O)Nc2ccccc2NC(=O)c2cc(OC(C)=O)c(OC(C)=O)c(OC(C)=O)c2)cc(OC(C)=O)c1OC(C)=O | 4.7 | –
CC(=O)Oc1ccc(C(=O)Nc2ccc(NC(=O)c3ccc(OC(C)=O)c(OC(C)=O)c3)cc2)cc1OC(C)=O | > 100 | –
O=C(Nc1ccccc1NC(=O)c1ccc(O)cc1)c1ccc(O)cc1 | > 100 | –
O=C(Nc1ccc(NC(=O)c2ccc(O)cc2)cc1)c1ccc(O)cc1 | > 100 | –
O=C(Nc1nc2ccccc2s1)c1ccc(O)c(O)c1 | 16.9 | –
O=C(Nc1ccc(NC(=O)c2ccc(O)c(O)c2)cc1)c1ccc(O)c(O)c1 | 2.6 | –
CC(=O)Oc1cc(C(=O)Nc2ccc(NC(=O)c3cc(OC(C)=O)c(OC(C)=O)c(OC(C)=O)c3)cc2)cc(OC(C)=O)c1OC(C)=O | 8.6 | –
O=C(Nc1ccc(NC(=O)c2cc(O)c(O)c(O)c2)cc1)c1cc(O)c(O)c(O)c1 | 1.4 | IC50 (DNA topoisomerase II [2]): 0.15 µM
CC(=O)Oc1ccc(C(=O)Nc2ccccc2NC(=O)c2ccc(OC(C)=O)c(OC(C)=O)c2)cc1OC(C)=O | 88 | –
CC(=O)Oc1cc(C(=O)Nc2cccc(NC(=O)c3cc(OC(C)=O)c(OC(C)=O)c(OC(C)=O)c3)c2)cc(OC(C)=O)c1OC(C)=O | 11.2 | –
CC[C@@]1(O)C(=O)OCc2c1cc1n(c2=O)Cc2cc3ccccc3nc2-1 [CAMPTOTHECIN] | – | Concentration (HeLa [3]): 0.1 µM; GI50 (HeLa [4]): 0.6 µM
O=C(Nc1ccccc1NC(=O)c1ccc(O)c(O)c1)c1ccc(O)c(O)c1 | 6.4 | –
CC(=O)Oc1ccc(C(=O)Nc2ccc(NC(=O)c3ccc(OC(C)=O)cc3)cc2)cc1 | > 100 | –
O=C(Nc1cccc(NC(=O)c2ccc(O)c(O)c2)c1)c1ccc(O)c(O)c1 | 10 | –
O=C(Nc1nc2ccccc2s1)c1ccc(O)cc1 | > 100 | –
O=C(Nc1nc2ccccc2s1)c1cc(O)c(O)c(O)c1 | 8.2 | –
O=C(Nc1ccccc1)c1cc(O)c(O)c(O)c1 | > 100 | –
COc1cc([C@@H]2c3cc4c(cc3[C@@H](O[C@@H]3O[C@@H]5CO[C@@H](C)O[C@H]5[C@H](O)[C@H]3O)[C@H]3COC(=O)[C@H]23)OCO4)cc(OC)c1O [ETOPOSIDE] | – | Concentration (HeLa [3]): 2 µM; GI50 (HeLa [4]): 40 µM
O=C(Nc1ccccc1NC(=O)c1ccccc1)c1ccccc1 | > 100 | –
CC(=O)Oc1ccc(C(=O)Nc2cccc(NC(=O)c3ccc(OC(C)=O)c(OC(C)=O)c3)c2)cc1OC(C)=O | 43.2 | –
O=C(Nc1ccccc1NC(=O)c1cc(O)c(O)c(O)c1)c1cc(O)c(O)c(O)c1 | 0.9 | IC50 (DNA topoisomerase II [2]): 0.09 µM; Ki (DNA topoisomerase II [5]): 0.0741 µM; GI50 (HeLa [4]): 30 µM; Ki (DNA topoisomerase 1 [6]): 0.4 µM
O=C(Nc1cccc(NC(=O)c2cc(O)c(O)c(O)c2)c1)c1cc(O)c(O)c(O)c1 | 1.6 | IC50 (DNA topoisomerase II [2]): 0.22 µM
O=C(Nc1cccc(NC(=O)c2ccc(O)cc2)c1)c1ccc(O)cc1 | > 100 | –
CC(=O)Oc1ccc(C(=O)Nc2cccc(NC(=O)c3ccc(OC(C)=O)cc3)c2)cc1 | > 100 | –
CC(=O)Oc1ccc(C(=O)Nc2ccccc2NC(=O)c2ccc(OC(C)=O)cc2)cc1 | > 100 | –
